# Most compounds without a hit are left out; they make up all but 2% or so of the library.
# NS3 helicase inh = HCV NS3 helicase inhibition; hit rate 0.56% among 290,000; NS3 helicase DNA unwinding, Cy5 molecular beacon fluorescence; inhibition, % at 10.9 µM;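 active = inhibition above the mean of all tested compounds plus 3 SD, set per campaign, cut at about 35% in these data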;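 also: 0% = DMSO wells and 100% = thioflavine S control wells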
#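 System: NS3 helicase fragment of HCV / Schedule: 1 h at 25 °C / Control set: DMSO alone as 0% and 110 µM thioflavine S as 100% / Reagent: Cy5/quencher beacon DNA duplex and ATP to start / Technique: Cy5 fluorescence / Replication: singlicate / Evaluation: % inhibition of end-to-start signal ratio versus controls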
# GPR7 antag = blocks human GPR7 receptor signaling; P48145; GPR7-expressing cells, fluorescence antagonist assay; inhibition, % at 4.4 µM; hit rate 1.1% among 290,000; AID 1861; in the data active = inhibition above about 16%, passing the limit was not always enough;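 also: cells stimulated with the agonist NPW; 0% = agonist with vehicle and 100% = vehicle without agonist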
# Target sequence (P48145 whole entry, looked up): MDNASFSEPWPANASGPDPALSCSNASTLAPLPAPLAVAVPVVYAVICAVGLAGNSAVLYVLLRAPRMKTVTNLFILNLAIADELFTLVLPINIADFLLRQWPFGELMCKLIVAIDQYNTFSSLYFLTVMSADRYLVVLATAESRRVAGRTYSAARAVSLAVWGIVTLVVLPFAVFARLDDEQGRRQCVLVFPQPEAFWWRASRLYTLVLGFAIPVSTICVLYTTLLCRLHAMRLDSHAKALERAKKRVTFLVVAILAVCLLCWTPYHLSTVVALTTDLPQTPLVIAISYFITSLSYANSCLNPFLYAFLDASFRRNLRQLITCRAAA
# EBNA-1 inhibitor = blocks EBNA-1 binding to DNA | hit rate 0.34% among 300,000 | AID 1950 | inhibition, % at 14.8 µM | EBNA-1 DNA binding, fluorescence polarization; in the data active = inhibition above about 28%
# ZTA counter = blocks Epstein-Barr virus ZTA, an EBNA-1 counter-screen. P03206. ZTA-DNA binding, fluorescence polarization. inhibition, % at 11 µM. hit rate 0.15% among 320,000; in the data active = inhibition above about 33%
# Target sequence (P03206 whole entry, looked up): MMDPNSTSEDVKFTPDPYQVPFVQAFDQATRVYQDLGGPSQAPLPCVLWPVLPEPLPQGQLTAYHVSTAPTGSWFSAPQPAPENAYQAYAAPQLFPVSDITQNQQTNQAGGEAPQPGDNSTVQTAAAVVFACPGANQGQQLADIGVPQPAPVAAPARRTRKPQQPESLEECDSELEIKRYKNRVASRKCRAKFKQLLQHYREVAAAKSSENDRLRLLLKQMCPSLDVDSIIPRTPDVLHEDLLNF
# FID counter = counter-screen for HCV NS3 helicase inhibitors: DNA intercalator displacement | DNA fluorescent intercalator displacement, fluorescence | inhibition, % at 7.9 µM | hit rate 0.17% among 290,000 | AID 1845; in the data active = inhibition above about 37%;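 also: 0% = vehicle and 100% = reference compound; higher means more ethidium bromide displaced from hairpin DNA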
# GPR7 antag conf = confirmation of human GPR7 antagonists; GPR7-expressing cells, calcium fluorescence antagonist mode; shares compounds with GPR7 antag; hit rate 52% among 2,400; inhibition, % at 4.4 µM; AID 1952; in the data active = inhibition above about 24%;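 also: stimulated with the GPR7 agonist NPW; 0% = agonist plus vehicle and 100% = vehicle alone without agonist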
# MCHR1 antagonist = counter-screen for GPR7 antagonists: antagonists of human MCHR1; shares compounds with GPR7 antag; MCHR1-expressing cells, fluorescence antagonist assay; inhibition, % at 4.4 µM; hit rate 62% among 2,400; in the data active = inhibition above about 22%;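 also: 0% = vehicle with agonist and 100% = vehicle without agonist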
# * marks the source's active call; other numbers are inactive results; x = not tested or not shown.
SMILES,NS3 helicase inh,GPR7 antag,EBNA-1 inhibitor,ZTA counter,FID counter,GPR7 antag conf,MCHR1 antagonist
COc1ccc(C(=O)NCC2OCCc3ccccc32)cc1 (stereo unspecified),4.1,0.3,-4.8,-19.0,-5.2,x,x
O=C(Nc1ccc(S(=O)(=O)N2CCOCC2)cc1)c1ccc(CN2CCc3ccccc3C2)cc1,-8.6,9.4,11.6,9.4,2.6,x,x
COc1ccc(OCc2nnc(SCC(=O)N3CCCC3)o2)cc1,-1.4,23.6*,-12.4,-2.4,-22.7,-1.2,6.9
CCOC(=O)C1(P(=O)(c2ccc(Cl)cc2)c2ccc(Cl)cc2)CCC1,8.4,25.0*,-8.3,4.2,-43.6,8.6,4.0
CN(Cc1cccc(Cl)c1)C(=O)C1CCC(=O)N(C2CC2)C1 (stereo unspecified),-5.0,22.5*,2.1,-4.7,-9.7,-8.6,11.9
NCCSc1c(-c2ccc(F)cc2)[nH]c2ccccc12,-40.1,24.6*,1.5,8.4,12.8,41.1*,38.1*
O=c1ccc2cc(S(=O)(=O)Nc3ccc(Br)cc3)ccc2o1,9.8,24.1*,x,x,-5.3,14.1,21.5*
O=C(Nc1ccccc1N1CCN(c2ccccc2)CC1)c1ccccc1,-8.2,22.2*,-7.7,-3.5,-18.2,22.1,45.0*
Cc1coc2cc3oc(=O)c(CCC(=O)NCCCN4CCOCC4)c(C)c3cc12,-11.9,42.6*,-6.3,-3.0,17.2,-9.0,-3.8
COc1cccc(-n2cc(C(=O)NCCCOC(C)C)c3ccccc3c2=O)c1,0.7,-6.0,-5.5,-14.0,-29.7,x,x
O=C(Nc1ccc(Cl)cc1)Nc1nc(-c2ccccc2O)cs1,3.0,31.4*,-2.3,-2.5,-1.3,67.2*,62.4*
COc1ccc(-c2c(-c3cc(OC)cc(OC)c3)n(C)c3ccc(-c4ccc(N(C)C)nc4)cc23)cc1,x,x,x,7.7,x,x,x
c1ccc(-c2nnc(-c3ccco3)o2)cc1,-0.7,0.3,8.8,-16.0,-1.9,x,x
COc1ccc(NC(=O)C2=CN3CCS(=O)(=O)N=C3C=C2)c(OC)c1,x,x,x,-9.5,x,x,x
CCCc1c(C)nc(N2CCN(c3ccccc3OC)CC2)[nH]c1=O,-7.1,-17.0,-8.6,10.0,-8.7,x,x
CSc1cccc(NC(=O)CN(C2CCCCC2)S(C)(=O)=O)c1,-0.3,28.2*,1.8,-1.8,-16.1,8.9,15.0
CCC(=O)N(CC)c1nc(-c2ccc(OC)cc2)cs1,10.9,27.3*,2.5,-11.2,-5.3,2.3,13.2
COc1ccc(NC(=O)CCS(=O)(=O)c2ccccc2Cl)cc1S(=O)(=O)Nc1ccc(Cl)cc1,-11.8,25.2*,-2.7,-13.4,-18.2,22.7,25.5*
O=C1CCN(S(=O)(=O)c2cc(C(F)(F)F)ccc2Cl)CC1,x,x,x,2.2,x,x,x
CCOc1ccccc1C1c2cc3c(cc2OC(C)(N2CCCC2)C1C)OCO3 (stereo unspecified),x,x,-4.3,-8.4,x,x,x
O=C1C(=O)N(Cc2cccnc2)C(c2cccc(O)c2)/C1=C(\O)c1ccc2c(c1)OCCO2 (stereo unspecified),2.8,0.4,-7.5,-12.1,-22.0,x,x
COc1cc(C2C(Oc3ccccc3C)C(=O)N2Cc2ccc(F)cc2)cc(OC)c1OC (stereo unspecified),-12.6,22.8*,0.9,-3.4,-27.3,16.4,22.7*
Cc1ccccc1OCCC(=O)OCC(=O)Nc1ccc2[nH]c(=O)[nH]c2c1,x,x,-6.3,7.1,x,x,x
Cc1ccc(S(=O)(=O)N(Cc2ccc(F)cc2)Cc2ccco2)cc1,1.2,32.1*,-2.1,3.5,-9.0,30.3*,58.0*
Cc1cc2nc(NCCCO)n(CC(=O)c3cc(C(C)(C)C)c(O)c(C(C)(C)C)c3)c2cc1C,x,x,7.3,2.4,x,x,x
SMILES,NS3 helicase inh,GPR7 antag,EBNA-1 inhibitor,ZTA counter,FID counter,GPR7 antag conf,MCHR1 antagonist
CCCCc1nnc(NC(=O)c2oc3ccc(OC)cc3c2C)s1,x,x,2.4,8.3,x,x,x
COc1cccc(-n2ccnc2SCC(=O)Nc2cc(OC)ccc2OC)c1,-8.2,38.3*,-14.6,-14.1,-22.3,19.5,37.7*
Cc1ccc(NC(=O)CCNC(=O)c2ccco2)cc1,0.7,4.8,11.8,-17.3,-0.5,x,x
CCCCOc1ccc(N2CC(C(=O)NCc3ccco3)CC2=O)cc1 (stereo unspecified),-2.6,-5.5,-8.5,-4.3,-34.8,x,x
COC(=O)/C(=C/c1ccco1)NC(=O)c1ccccc1,-3.5,-8.5,1.9,-15.2,0.5,x,x
CC(C)c1ccc(NC(=O)[C@H](Cc2c[nH]c3ccccc23)NC(=O)[C@@H]2Cc3ccccc3CN2)cc1,-65.9,27.3*,-9.1,0.1,34.0,7.1,2.7
Cc1cc(C)n2nc(C(=O)OCC(=O)NCc3ccc(Cl)cc3)nc2n1,x,x,x,5.3,x,x,x
O=c1cc(C(O)C[N+](=O)[O-])occ1OCc1ccccc1 (stereo unspecified),x,x,-5.8,1.8,x,x,x
COC(=O)CCC(=O)N1CCCC(CO)(Cc2ccccc2F)C1 (stereo unspecified),11.0,-0.5,-18.3,-17.3,-15.3,x,x
COc1ccc(NC(=O)CN(c2ccc(OC)c(Cl)c2)S(=O)(=O)c2ccccc2)cc1,-5.6,-11.3,-3.0,-6.8,-15.1,x,x
CCCCn1c(=N)n(CC(O)c2ccccc2)c2ccccc21 (stereo unspecified),6.2,31.0*,0.7,-15.6,24.8,3.8,8.7
Cc1ccc(Cn2c(=N)n(CC(O)COc3ccccc3)c3ccccc32)cc1 (stereo unspecified),-37.4,29.1*,-11.2,14.5,24.2,43.1*,70.6*
CC(C)C(OC(=O)c1cccs1)C(=O)NCc1cccs1 (stereo unspecified),-4.1,36.5*,4.9,7.6,-9.0,-3.5,2.8
CCCCn1c(N)c(N(CCOC)C(=O)CCNC(=O)c2ccccc2Cl)c(=O)[nH]c1=O,1.5,25.6*,-4.3,-0.6,-12.5,-4.0,-2.4
Cc1cc(OCC(=O)Nc2ccncc2)cc(C)c1Cl,-10.2,28.8*,-0.9,-3.7,-1.7,36.4*,59.9*
COCCn1c(Cc2ccccc2)nnc1SCC(=O)NC(C)(C)C,1.3,-5.2,-5.4,-8.0,-6.8,x,x
CCOC(=O)N1CCC(n2c(SCC(=O)NCCc3ccc(S(N)(=O)=O)cc3)nc3ccccc3c2=O)CC1,-12.0,43.1*,15.1,-0.1,-45.9,19.2,20.0
CCCCC(O)(CCCC)C(=O)NN(C(=O)OCC)c1ccccc1,3.9,31.7*,2.0,-1.6,-11.0,34.9*,27.0*
CCc1ccc(Cn2nnc(C(=O)NCc3ccccc3OC)c2N)cc1,-4.8,24.8*,1.8,-1.0,-1.2,-0.6,-2.0
O=C(CCC(=O)NNC(=O)Cc1ccccc1)NCc1ccccc1,-2.4,-4.4,-2.1,5.1,3.8,x,x
CNC(=O)CSc1nc2sccc2c(=O)n1-c1ccccc1,1.9,-10.0,2.5,10.4,-5.2,x,x
CCC1=NN2C(=N)/C(=C\c3cccn3-c3ccc(OC)cc3)C(=O)N=C2S1,29.1,-13.7,4.8,6.6,-47.7,x,x
